Results of several laboratories.
Compare with care: the assays were run in different laboratories. pIC50: −log10 of the molar value.
Action: inhibitor
ache: Acetylcholinesterase (ache, Electrophorus electricus, UniProt O42275)
Sialidase-4: Sialidase-4 (Homo sapiens, UniProt Q8WWR8)
ALOX15: Polyunsaturated fatty acid lipoxygenase ALOX15 (ALOX15, Homo sapiens, UniProt P16050)

| Compound | target | read-out | method | pIC50 |
| --- | --- | --- | --- | --- |
| Fc1ccc(-c2nnc(-c3ccc(OCc4cn(Cc5ccc(Cl)cc5)nn4)cc3)o2)cc1 | ache | enzyme activity | Ellman | < 4.00 |
| CCN[C@H]1[C@H]([C@H](O)[C@H](O)CO)OC(C(=O)O)=C[C@@H]1O | Sialidase-4 | enzyme activity |  | < 3.30 |
| CCOC(=O)c1ccccc1-c1c2ccc(=O)cc-2oc2cc(OCCCNc3c(-c4ccc(Cl)cc4)nc4ccccn34)ccc12 | ALOX15 | enzyme activity | absorbance | 4.10 |
| O=C(N1CCC2(CC1)C[C@@H](CN1CCCCS1(=O)=O)CCO2)C1(c2ccccc2)CCCC1 | ATP-dependent RNA helicase DDX3X (DDX3X, Homo sapiens, UniProt O00571) | ATPase activity |  | < 4.30 |
| CCOC(=O)c1ccccc1-c1c2ccc(=O)cc-2oc2cc(OCCCNC(=O)C(OC(=O)c3ccccc3)C3CC3)ccc12 (centres unmarked) | ALOX15 | enzyme activity | absorbance | 4.36 |
| Fc1ccc(Cn2cc(COc3ccc(-c4nnc(-c5ccccc5)o4)cc3)nn2)cc1 | ache | enzyme activity | Ellman | < 4.00 |
| O=C(O)C1=C[C@H](O)[C@@H](NCc2ccc(-c3ccccc3)cc2)[C@H]([C@H](O)[C@H](O)CO)O1 | Sialidase-4 | enzyme activity |  | 3.59 |
| CCN(C)C(=O)Oc1ccc(CCC(=O)N2CCc3ccccc3C2)cc1OC | ache | enzyme activity | Ellman | 4.97 |
| CCCCCCCCCC(=O)N[C@@H](CCCN=C(N)N)C(=O)N[C@H](C(=O)N[C@@H](CCCCN)C(=O)N[C@@H](CCCN=C(N)N)C(=O)CCl)C(C)C | Furin (FURIN, Homo sapiens, UniProt P09958) | enzyme activity |  | 8.53 |
| CCCCCCN[C@H]1[C@H]([C@H](O)[C@H](O)CO)OC(C(=O)O)=C[C@@H]1O | Sialidase-4 | enzyme activity |  | < 3.30 |
| CCOC(=O)c1ccccc1-c1c2ccc(=O)cc-2oc2cc(OCCCNc3c(-c4ccc(OC(C)=O)cc4)nc4ccccn34)ccc12 | ALOX15 | enzyme activity | absorbance | < 4.00 |
| CN1CC[C@@]2(C)c3cc(OC(=O)Nc4ccccc4)ccc3N(C)[C@@H]12 | Aldehyde dehydrogenase 1A1 (ALDH1A1, Homo sapiens, UniProt P00352) | enzyme activity | fluorescence | > 5.00 |
| CCN(C)C(=O)Oc1ccc(/C=C/C(=O)NC2CCN(Cc3ccccc3)CC2)cc1OC | ache | enzyme activity | Ellman | 5.41 |
| CC(C)(C)CN[C@H]1[C@H]([C@H](O)[C@H](O)CO)OC(C(=O)O)=C[C@@H]1O | Sialidase-4 | enzyme activity |  | 4.40 |
| COc1cc(/C=C/C(=O)NC2CCN(Cc3ccccc3)CC2)ccc1OC(=O)N1CCCC1 | ache | enzyme activity | Ellman | 5.51 |
| COc1ccc(/C=C/C(=O)N2CCCC(NC(=O)OC(C)(C)C)C2)cc1OC (centres unmarked) | ache | enzyme activity | Ellman | < 4.30 |
| Cc1cn([C@H]2[C@H]([C@H](O)[C@H](O)CO)OC(C(=O)O)=C[C@@H]2O)nn1 | Sialidase-4 | enzyme activity |  | 4.59 |
